Source: PubChem BioAssay (several laboratories)
Hits are enriched below; roughly 1.8% of the tested compounds scored in any of these assays.
Runt-CBFb FRET: Runt domain-CBFb interaction inhibition; Q01196+Q13951; Cerulean-Runt/Venus-CBFb FRET ratio 530/480, 1 h; inhibition, % at 20 µM; hit rate 0.46% among 220,000;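 active = inhibition over about 50% at 20 µM in the single-dose screen, limit read from the data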
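Assay system: Cerulean-Runt domain fusion protein, energy donor; Signal: fluorescence energy transfer, 422 nm excitation, 530/480 nm emission; Timing: 1 h compound exposure, room temperature; Control set: unlabeled CBFb; Medium: Tris buffer pH 7.5 with salts and BSA; Compound: single test concentration of 20 µM, 1% DMSO final; Probe or stimulus: Venus-CBFb 100 nM.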
Runt-SMMHC FRET: blocks binding of human RUNX1 Runt domain to CBFb-SMMHC. Q01196+Q13951. Cerulean-Runt/Venus-CBFb-SMMHC FRET ratio 530/480, 1 h. inhibition, % at 20 µM. hit rate 0.74% among 220,000. AID 1434;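 active = mean inhibition across duplicate retests at 20 µM reaching about 50%, limit read from the data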;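 note: inhibitors lower the FRET ratio by blocking Runt binding to CBFb-SMMHC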
Hck Nef HTS: inhibitors of human Hck kinase activated by Nef. AID 463187. inhibition, % at 20 µM. Recombinant Hck-YEEI plus Nef, Z-Lyte FRET kinase assay. P08631. hit rate 0.68% among 220,000;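 active = Hck-Nef kinase inhibition above about 50%, limit read from the data; inactive = inhibition below that limit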
Target sequence (P08631 whole entry, looked up): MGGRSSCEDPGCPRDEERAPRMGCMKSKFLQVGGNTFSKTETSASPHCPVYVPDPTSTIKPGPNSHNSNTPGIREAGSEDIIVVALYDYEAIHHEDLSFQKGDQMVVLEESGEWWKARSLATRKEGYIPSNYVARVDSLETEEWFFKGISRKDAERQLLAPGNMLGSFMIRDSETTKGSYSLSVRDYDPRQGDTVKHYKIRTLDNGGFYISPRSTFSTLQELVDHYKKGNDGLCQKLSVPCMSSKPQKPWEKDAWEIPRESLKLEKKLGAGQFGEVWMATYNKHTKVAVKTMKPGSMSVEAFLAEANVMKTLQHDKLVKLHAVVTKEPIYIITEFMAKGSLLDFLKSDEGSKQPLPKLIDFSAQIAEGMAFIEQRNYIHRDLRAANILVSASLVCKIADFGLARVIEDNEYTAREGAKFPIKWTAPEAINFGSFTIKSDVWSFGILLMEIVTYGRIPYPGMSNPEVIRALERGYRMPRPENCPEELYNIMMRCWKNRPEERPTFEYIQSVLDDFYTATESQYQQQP
RanGTP-Impb inh: inhibitors of RanGTP-importin-beta interaction, primary screen, biochemical, FRET, CFP-Ran, YFP-importin-beta, homogeneous | cell-free CFP-Ran/YFP-importin-beta FRET ratio | inhibition, % (test concentration not listed) | hit rate 1.1% among 300,000 | AID 2216;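 active = more than half of the replicate wells show a fall in the fluorescence ratio signal beyond about 16%, limit read from the data, passing the limit was not always enough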
Hck-Nef confirm: confirmation of Hck-Nef kinase inhibitors; Recombinant Hck-YEEI:Nef, Z-Lyte FRET kinase assay; hit rate 28% among 1,300; AID 463188; shares compounds with Hck Nef HTS; calls only at 10 µM;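 active = average inhibition of at least 50%, with Z-scores no higher than 3 in both the phospho-tyrosine peptide and fluorescence counterscreens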
Numbers stand for hits.

For Cc1ccc(C(=O)N/C(=C\c2ccc(Br)cc2)c2nc(=S)[nH][nH]2)cc1 the results were Runt-CBFb FRET inactive, Runt-SMMHC FRET inactive, Hck Nef HTS inactive and RanGTP-Impb inh 28.
Screening O=C(O)C1CSC(c2coc3ccccc3c2=O)N1 (stereo unspecified) returned Runt-CBFb FRET inactive, Runt-SMMHC FRET inactive, Hck Nef HTS 91.4, RanGTP-Impb inh inconclusive and Hck-Nef confirm active.
For CNS(=O)(=O)c1ccc(NC(=O)c2cc(-c3ccncc3)nc3ccc(Cl)cc23)cc1 the results were RanGTP-Impb inh inactive.
For COc1ccc(OCc2cc(C(=O)NC(C)Cc3cnccn3)no2)c(Cl)c1 (stereo unspecified) the results were RanGTP-Impb inh inactive.
Cc1nn(C(=O)c2ccco2)c(C)c1Sc1ccc(Br)cc1 was read as Runt-CBFb FRET inactive, Runt-SMMHC FRET inactive, Hck Nef HTS inactive and RanGTP-Impb inh inactive.
Nc1ccc2nc(SCc3cccc(F)c3)sc2c1 was read as Runt-CBFb FRET inactive, Runt-SMMHC FRET inactive, Hck Nef HTS inactive and RanGTP-Impb inh inactive.
For CCOC(=O)c1c(C)n(-c2ccc(F)cc2)c2ccc(O)cc12 the results were RanGTP-Impb inh inactive.
`Cc1ccc(N/N=C/c2c(C)c(C#N)c(=O)n(C)c2O)cc1C` gave Runt-CBFb FRET inactive, Runt-SMMHC FRET inactive, Hck Nef HTS 77.2, RanGTP-Impb inh inactive and Hck-Nef confirm inactive.
`CN(C)CCCNc1ncnc2oc(-c3ccccc3)c(-c3ccccc3)c12` gave RanGTP-Impb inh inactive.
CCOc1cc(/C=N/Nc2nc(-c3cccs3)c(NC(C)=O)s2)ccc1O was read as Runt-CBFb FRET inactive, Runt-SMMHC FRET inactive, Hck Nef HTS inactive and RanGTP-Impb inh inactive.
Cc1ccc(N(CC(=O)NC(C)(C)C)C(=O)CS(=O)CC(=O)Nc2ccc(F)cc2)cc1 (stereo unspecified) was read as Runt-CBFb FRET inactive, Runt-SMMHC FRET inactive, Hck Nef HTS inactive and RanGTP-Impb inh inactive.
COc1ccc(OC)c(NC(=O)c2cc3c(=O)n4ccccc4nc3n2C)c1 was read as Runt-SMMHC FRET inactive, Hck Nef HTS inactive and RanGTP-Impb inh inactive.
Screening O=C(O)c1cc2nc(-c3cccs3)cc(C(F)(F)F)n2n1 returned Runt-CBFb FRET inactive, Runt-SMMHC FRET inactive, Hck Nef HTS inactive and RanGTP-Impb inh inconclusive.
Screening COc1ccc(C2CC(c3ccccc3)=NN2c2ccc(S(N)(=O)=O)cc2)cc1OC (stereo unspecified) returned Runt-CBFb FRET inactive, Runt-SMMHC FRET inactive, Hck Nef HTS 73.5, RanGTP-Impb inh inactive and Hck-Nef confirm inactive.
`Cc1[nH]c2ccccc2c1/C=N/Nc1ccccn1` gave Runt-CBFb FRET inactive, Runt-SMMHC FRET inactive, Hck Nef HTS 65, RanGTP-Impb inh inactive and Hck-Nef confirm active.
Screening O=C(Nc1ccc(S(=O)(=O)Nc2ncccn2)cc1)C1=COCCO1 returned RanGTP-Impb inh inactive.
For CN1C(=O)NC(c2ccccc2)C2=C1CN(c1ccc3ccccc3c1)C2=O (stereo unspecified) the results were Runt-CBFb FRET inactive, Runt-SMMHC FRET inactive, Hck Nef HTS 103, RanGTP-Impb inh inactive and Hck-Nef confirm active.
`CCCc1cc(NCCN(C)C)n2c(nc3ccccc32)c1C#N` gave RanGTP-Impb inh inactive.
Screening CCCNc1cc(C)c(C#N)c2nc3ccccc3n12 returned Runt-CBFb FRET inactive, Runt-SMMHC FRET inactive and Hck Nef HTS inactive.
Screening O=C(N=Nc1c(O)[nH]c2ccccc12)c1cc(NS(=O)(=O)c2cccs2)cc(NS(=O)(=O)c2cccs2)c1 returned Runt-CBFb FRET inactive, Runt-SMMHC FRET inactive, Hck Nef HTS 88, RanGTP-Impb inh inactive and Hck-Nef confirm active.
O=Cc1c(NC2CCCCC2)c2ccccc2[nH]c1=O was read as RanGTP-Impb inh inactive.
CCCc1cc(NCc2ccccn2)n2c(nc3ccccc32)c1C#N was read as Runt-CBFb FRET inactive, Runt-SMMHC FRET inactive, Hck Nef HTS inactive and RanGTP-Impb inh inactive.
`Cc1cc2oc(=O)cc(CN(C)Cc3ccccc3F)c2cc1Cl` gave RanGTP-Impb inh inactive.
Screening CCn1c(C)nc2cc(C(=O)N/N=C/c3cccc(O)c3O)ccc21 returned Runt-CBFb FRET inactive, Runt-SMMHC FRET inactive, Hck Nef HTS inactive and RanGTP-Impb inh inactive.
For Cc1nn(-c2ccccc2)c(C)c1-c1cc(C(=O)N/N=C/c2ccc(O)cc2)[nH]n1 the results were Runt-CBFb FRET inactive, Runt-SMMHC FRET inactive, Hck Nef HTS 66.3, RanGTP-Impb inh inactive and Hck-Nef confirm active.
For O=C(Nc1ccc2oc(=O)ccc2c1)c1ccc(-c2cccc(Cl)c2)o1 the results were Runt-CBFb FRET inactive, Runt-SMMHC FRET inactive, Hck Nef HTS 65, RanGTP-Impb inh inactive and Hck-Nef confirm inactive.
COc1ccccc1C1/C(=C(/O)c2ccccc2)C(=O)C(=O)N1CC(C)O (stereo unspecified) was read as Runt-CBFb FRET inactive, Runt-SMMHC FRET inactive, Hck Nef HTS 71.9, RanGTP-Impb inh inactive and Hck-Nef confirm inactive.
O=[N+]([O-])c1ccc(-c2cn3nc(-c4ccccc4)c(-c4ccccc4)nc3n2)cc1 was read as Runt-CBFb FRET inactive, Runt-SMMHC FRET inactive, Hck Nef HTS inactive and RanGTP-Impb inh 42.
For O=C1NN(c2ccccc2)C(=O)/C1=C\c1ccc(-c2cc([N+](=O)[O-])ccc2O)o1 the results were Runt-CBFb FRET inactive, Runt-SMMHC FRET inactive, Hck Nef HTS 75.5, RanGTP-Impb inh inactive and Hck-Nef confirm active.
Screening COC(=O)c1c(NC(=O)COC(=O)c2ccc(NC(=O)CC#N)cc2)sc2c1CCCCC2 returned Runt-CBFb FRET inactive, Runt-SMMHC FRET inactive, Hck Nef HTS 113.0, RanGTP-Impb inh inactive and Hck-Nef confirm active.
`COc1ccc(OC)c(C2=Nn3c(nnc3-c3cc(C)[nH]n3)SC2)c1` gave Runt-CBFb FRET inactive, Runt-SMMHC FRET inactive, Hck Nef HTS inactive and RanGTP-Impb inh inactive.
`CCc1c(C)c(C#N)c2nc3ccccc3n2c1NCCN(C)C` gave Runt-CBFb FRET inactive, Runt-SMMHC FRET inactive, Hck Nef HTS inactive and RanGTP-Impb inh inconclusive.
Cc1cc(C)c2c(c1)/C(=N\N=c1\sc3ccccc3n1C)C(=O)N2 was read as Runt-CBFb FRET inactive, Runt-SMMHC FRET inactive, Hck Nef HTS 50.6, RanGTP-Impb inh inactive and Hck-Nef confirm inactive.
`C(=N\NCc1ccccc1)/c1ccc2nccnc2c1` gave Runt-CBFb FRET inactive, Runt-SMMHC FRET inactive, Hck Nef HTS 68, RanGTP-Impb inh inactive and Hck-Nef confirm active.
For [N-]=[N+]=NCCN1CCN(CCc2ccccc2)CCC1=O the results were RanGTP-Impb inh inactive.
`O=C(N/N=C/c1cccc([N+](=O)[O-])c1)c1ccccc1-n1cccc1` gave Runt-CBFb FRET inactive, Runt-SMMHC FRET inactive, Hck Nef HTS 58.1, RanGTP-Impb inh inactive and Hck-Nef confirm inactive.
